High-throughput results from PubChem BioAssay.
Only some compounds are listed: those with a hit (about 0.99% of all), similar ones and a draw of the others.
NPR1 activator = GC-A stimulated cGMP production enhancers – HEK293 GC-A cells, cGMP TR-FRET, EC30 ANP, primary screen; activation, % at 10 µM; actives 0.14% (n = 370,000); 0% at EC30 ANP, 100% saturating ANP; Atrial natriuretic peptide receptor 1 (Homo sapiens), P16066; in the data active = activation above about 40%
FN deposition inh = inhibitors of fibronectin matrix deposition, primary screen, AH1F cells, Alexa488-fibronectin fluorescence, plate reader. AH1F fibroblasts, overnight. inhibition, % at 12.6 µM. actives 0.086% (n = 350,000). AID 743247, 2014;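 active = mean inhibition across replicates of 30% or more, regardless of how many single replicates reach that level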;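 note: positive control wells lacked labelled fibronectin entirely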
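Schedule: 1 h cell adhesion before compound, then overnight fibronectin incubation; test system: AH1F fibroblast monolayer depositing Alexa488-labelled fibronectin into matrix; quantity: 10000 AH1F cells per well; probe or stimulus: fluorescent fibronectin at 24 nM final; signal: fluorescence, ex 485 nm, em 525 nm; evaluation: percent inhibition as loss of matrix-bound fibronectin fluorescence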
CASP6 VEID inh = human caspase-6 inhibitors, primary screen, biochemical, VEID-R110 fluorescence, single point, set 2 | purified caspase-6, Z-VEID-R110 cleavage fluorescence | inhibition, % at 12.5 µM | actives 0.53% (n = 350,000) | AID 686996, 2013;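 active = mean inhibition across replicates at least about 35%, with every replicate also reaching that limit, limit read from the data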;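 note: 0% = median of neutral control wells and 100% = no fluorescence left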
Target sequence (P55212 24-179 limits assumed): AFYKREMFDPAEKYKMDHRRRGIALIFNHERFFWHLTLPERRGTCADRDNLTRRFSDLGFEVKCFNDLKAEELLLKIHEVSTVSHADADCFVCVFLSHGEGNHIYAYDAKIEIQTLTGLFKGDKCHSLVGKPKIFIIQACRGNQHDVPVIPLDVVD
Target sequence (P55212 194-293 limits assumed): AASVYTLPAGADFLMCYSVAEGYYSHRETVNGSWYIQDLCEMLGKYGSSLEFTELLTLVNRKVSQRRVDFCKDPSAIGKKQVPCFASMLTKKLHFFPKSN
CaV13 FRET inh = Primary screen for inhibitors of IQ motif and Ca2+-dependent inactivation inhibitor domain binding in CACNA1D, Förster resonance energy transfer in living cells, …. HEK cells, CFP/YFP FRET ICDI-IQ, plate reader, 10 min; percent FRET-ratio fall versus neutral wells. inhibition, % at 12.3 µM. actives 0.098% (n = 340,000);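 active = mean replicate inhibition of at least 30% and at least 1% of replicates passing that level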;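 note: 0% = median of the neutral control wells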
NSD2 HMT inh = NSD2 histone methyltransferase inhibitors, primary screen, biochemical, AlphaScreen, single concentration, set 2; Histone-lysine N-methyltransferase NSD2 (Homo sapiens), O96028; NSD2 peptide methylation, 120 min; inhibition, % at 12.5 µM; actives 0.54% (n = 310,000); in the data active = inhibition above about 50%
NPR2 activator = human GC-B receptor activators, primary screen, HEK293 GC-B cells, cGMP TR-FRET, EC30 CNP | Atrial natriuretic peptide receptor 2 (Homo sapiens), P20594 | 0% at EC30 CNP, 100% saturating CNP | activation, % at 10 µM | actives 0.11% (n = 370,000) | AID 1920062, 2024;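 active = activation at 10 µM reaching about 35% in either raw or pattern-adjusted values, limit read from the data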
* hit, by the source's call; nt = not tested or not shown; + = active, no number; ! = not active in a repeat.

SMILES | NPR1 activator | FN deposition inh | CASP6 VEID inh | CaV13 FRET inh | NSD2 HMT inh | NPR2 activator
CCOc1ccc(C2C(C(=O)c3ccc(C)o3)=C(O)C(=O)N2c2cc(C)on2)cc1OC (stereo unspecified) | 11 | -1 | 3 | -8 | 3 | 5
CCC(NC(=O)Cc1cccs1)c1ccccc1 (stereo unspecified) | 1 | -4 | -1 | 0 | 1 | 68*
CO[C@H]1CN(C)C(=O)c2ccc(NC(=O)Nc3ccc(Cl)cc3)cc2OC[C@@H](C)NC[C@H]1C | nt | 8 | nt | nt | nt | nt
C[C@H]1CC=CCCNC(=O)[C@H](C)N(C)C(=O)c2ccccc2O1 (mixture of isomers) | nt | -1 | nt | nt | nt | nt
Cc1cccc(C)c1NC(=O)c1ccc(-n2cnnn2)cc1 | 6 | -9 | nt | -4 | -7 | 4
Cn1cnc(S(=O)(=O)N2C[C@H](O)COC[C@H]3O[C@@H](CC(=O)NC4Cc5ccccc5C4)CC[C@@H]32)c1 | nt | 1 | 2 | nt | nt | nt
COCC(=O)N1[C@H](CO)[C@H]2c3ccccc3N(C(=O)c3cccc(OC)c3)C[C@H]21 | nt | nt | -6 | nt | nt | nt
O=C(C[C@@H]1CC[C@@H]2[C@H](COC[C@H](O)CN2Cc2ccccc2F)O1)N1CCc2ccccc2C1 | nt | 16 | -3 | nt | nt | nt
Cc1cc2oc(=O)cc(CSc3nc(N)cc(N)n3)c2cc1C(C)C | -7 | nt | nt | -5 | -1 | -9
Cn1cnc(S(=O)(=O)Nc2ccc(OC(F)(F)F)cc2)c1 | -1 | -8 | -2 | + | -2 | 2
Cc1ccc(/C=C2/NC(=O)N(Cc3ccccc3)C2=O)o1 | 40 | 5 | nt | -2 | 1 | 46*
C[C@@H]1CN([C@H](C)CO)C(=O)Cc2cc(NC(=O)NC3CCCCC3)ccc2O[C@H]1CN(C)Cc1ccc(-c2ccccc2)cc1 | nt | nt | -2 | nt | nt | nt
O=C(O)c1c[nH]c2c([N+](=O)[O-])cccc2c1=O | 1 | 10 | 36* | -5 | 2 | -1
O=C(C[C@@H]1CC[C@H]2[C@@H](COC[C@H](O)CN2CC2CCCCC2)O1)NCc1ccc(Cl)cc1 | nt | -5 | -1 | nt | nt | nt
O=C(Cc1ccccc1)N1C[C@@H]2[C@H](c3ccccc31)[C@H](CO)N2C(=O)Cc1ccccc1 | nt | nt | -4 | nt | nt | nt
CCC(=O)N1[C@@H]2c3ccc(-c4ccncc4)c(=O)n3C[C@@H]2[C@@H](CO)[C@@H]1C(=O)Nc1ccccc1 | nt | nt | 0 | nt | nt | nt
NC(=O)c1c(NC(=O)COC(=O)CSc2nnc(-c3ccc(Cl)cc3)o2)sc2c1CCC2 | 51* | nt | nt | -6 | 35 | -5
O=C(Cc1ccccc1)NC[C@H]1N[C@H](CO)[C@@H]1c1ccc(-c2ccccc2)cc1 | nt | -6 | -1 | nt | nt | nt
CCCC#Cc1ccc2c(c1)O[C@@H](CN(C)Cc1cncnc1)[C@H](C)CN([C@@H](C)CO)S2(=O)=O | nt | 3 | -3 | nt | nt | nt
Cc1ccc(C)c(NC(=O)CSc2sc3c(O)cc(=O)[nH]c3c2C#N)c1 | 4 | -6 | 47* | -4 | nt | 3
Cc1ccc(Cl)cc1NC(=O)CSc1sc2c(O)cc(=O)[nH]c2c1C#N | 2 | -2 | 44* | -4 | 3 | -2
O=[N+]([O-])c1ccccc1-c1ccc(C(=S)N2CCCCC2)o1 | -2 | 2 | 10 | -5 | 20 | -3
COC1=C(Nc2ccc(C)cc2)C(=O)c2ccccc2C1=O | -2 | 1 | 7 | -5 | 78* | 0
C[C@H]1CN([C@@H](C)CO)C(=O)c2cc(C#CC3CCCCC3)cnc2O[C@H]1CN(C)C(=O)NC1CCCC1 | nt | 5 | 2 | nt | nt | nt
Cc1ccc(S(=O)(=O)N2CCC(C(=O)NCCCN3CCOCC3)CC2)cc1C | 1 | -4 | 60* | -5 | -1 | 3
SMILES | NPR1 activator | FN deposition inh | CASP6 VEID inh | CaV13 FRET inh | NSD2 HMT inh | NPR2 activator
COc1ccc(NC(=O)Nc2ccc3c(c2)[C@@H]2C[C@@H](CC(=O)N4CCc5ccccc5C4)O[C@H](CO)[C@@H]2O3)cc1 | nt | 7 | 3 | nt | nt | nt
CCOc1ccc(C2C3=C(CCCC3=O)Nc3ccc4ncccc4c32)cc1 (stereo unspecified) | -3 | 0 | 3 | -3 | -6 | -5
O=C(O)[C@@H]1[C@@H](CO)[C@@H]2Cn3c(ccc(/C=C/c4ccccc4)c3=O)[C@@H]2N1Cc1ccc2c(c1)OCO2 | nt | 10 | 50* | nt | nt | nt
O=C(O)/C(=C\c1cccc(F)c1)c1ccc(S(=O)(=O)N2CCCC2)s1 | 0 | 2 | 57* | -5 | 5 | 3
CCOC(=O)c1c(C)oc2c1c(C=NCC1CCCO1)c(O)c1ccccc12 (stereo unspecified) | 25 | -10 | nt | nt | 99* | 0
O=C(CSc1nc2ccccc2o1)N/N=C/c1ccccc1 | 0 | 3 | nt | -17 | -2 | -3
Cc1nc2c(ccc3c2ccc2nc(C)sc23)s1 | -2 | nt | nt | -1 | 4 | 2
CO[C@H]1CN(C)C(=O)c2ccc(NC(=O)C3CCOCC3)cc2OC[C@@H](C)N(Cc2cccnc2)C[C@H]1C | nt | -11 | -4 | nt | nt | nt
O=[N+]([O-])c1cc(Cl)ccc1-c1nc(-c2ccncc2)no1 | 46* | -20 | 2 | -43 | -1 | -2
NC(=O)CC[C@H](NC(=O)[C@H](Cc1ccccc1)n1c(=O)[nH]c2ccccc2c1=O)C(=O)N1CCC[C@H]1C(=O)O | -3 | nt | 0 | nt | nt | 3
Cc1ccc(NC(=O)CCN2CCN(C/C=C/c3ccccc3)CC2)cc1 | -7 | nt | nt | nt | 33 | -16
CCOC(=O)N1CCN(CCC(=O)c2ccc(Cl)cc2)CC1 | 65* | nt | nt | -2 | 3 | -14
Cc1ccc(C(=O)CCS(=O)(=O)c2ccc(Br)cc2)cc1 | 46* | nt | -2 | nt | -1 | -5
CCOC(=O)c1c(-c2ccc(C)o2)csc1NC(=S)NC(=O)c1cccs1 | 29 | nt | -2 | nt | 7 | 37*
COc1ccc(S(=O)(=O)N(C)C[C@@H]2Oc3c(NC(=O)c4ccncc4)cccc3C(=O)N([C@H](C)CO)C[C@H]2C)cc1 | nt | nt | -1 | nt | nt | nt
CCO/C=C1/C(=O)N(CC)c2ccccc21 | -5 | -8 | nt | -5 | nt | -4
O=C(COC(=O)c1ccc([N+](=O)[O-])o1)Nc1ccc2c(c1)OCO2 | -4 | -1 | 4 | -6 | 1 | -4
O=c1nc2ccc(Cl)cn2c2ccc(S(=O)(=O)N3CCCCC3)cc12 | 3 | -5 | 92* | -7 | -1 | -3
CCOC(=O)C1=C(COC(=O)c2ccc([N+](=O)[O-])o2)NC(=O)NC1C (stereo unspecified) | 1 | -1 | 43* | -2 | 28 | -3
COC(=O)C1=COC(OC2OC(CO)C(O)C(O)C2O)C2C1C=CC2(O)CO (stereo unspecified) | 4 | nt | 48* | nt | nt | 3
